# Results pooled from the literature.
# Each line is one published result; the experiments were not run side by side.
# Organism: Staphylococcus aureus
# Effect on: microbial growth
Compound,technique,strain,time,notes,MIC
CC1(C)S[C@@H]2[C@H](NC(=O)[C@H](N)c3ccccc3)C(=O)N2[C@H]1C(=O)O,broth dilution,745524,,,4 µg/mL
O=C(Nc1cccc(NC(=O)Nc2ccc(Cl)c(C(F)(F)F)c2)c1)Nc1ccc(Cl)c(C(F)(F)F)c1,,NCTC8325,24 h,,1 µM
C/C=C(\C)c1cc(O)c(C)c(OC(=O)c2c(C)c(Cl)c(O)c(Cl)c2O)c1,broth dilution,745524,,,4 µg/mL
CC1COc2c(N3CCN(C)CC3)c(F)cc3c(=O)c(C(=O)O)cn1c23 (stereo not drawn),,NCTC8325,,,0.5 to 2 µM
O=C(O)c1cn(C2CC2)c2cc(N3CCNCC3)c(F)cc2c1=O,broth dilution,,24 h,,9.43 µM
O=C(COC(=O)c1n[nH]c2ccccc12)Nc1ccc(N2CCCCC2)cc1,,,,,> 128 µg/mL
Cc1ccc(C)n1-c1ccc(-c2nnco2)cc1,broth dilution,ATCC11632,18 h,,2 µg/mL
Clc1ccc(-c2nc3ccccc3[nH]2)c(Cl)c1,broth dilution,ATCC29213 MSSA,,,128 µg/mL
CC1(C)S[C@@H]2[C@H](NC(=O)[C@H](N)c3ccccc3)C(=O)N2[C@H]1C(=O)O,broth dilution,ATCC25923,16 h,,0.15 µg/mL
C=CC(=O)Nc1cccc(Oc2nc(Nc3ccc(N4CCN(C)CC4)cc3)ncc2Cl)c1,,NCTC8325,,,> 30 µM
O=[N+]([O-])c1ccc(-c2nc3ccccc3n2Cc2ccccc2)cc1,broth dilution,ATCC29213 MSSA,,,4 µg/mL
COc1cccc(NCc2ccc(Oc3ccccn3)cc2)c1,,,,,1.6 µg/mL
CCn1c(-c2nonc2N)nc2c(C#CC(C)(C)O)ncc(OC[C@H]3CCCNC3)c21,,NCTC8325,,,> 30 µM
O=C(Cc1cc(O)c(O)c(O)c1)NCCCCCCCC[P+](c1ccccc1)(c1ccccc1)c1ccccc1.[Br-],broth dilution,ATCC43300 MRSA,18 h,,> 32 µg/mL
CC(C)Oc1c(NC(=O)c2ccc(NC(=O)[C@H](CC(N)=O)NC(=O)c3ccc(NC(=O)Cc4ccc(C#N)cc4)cc3)cc2)ccc(C(=O)Nc2ccc(C(=O)O)cc2)c1O,,ATCC29213,,,> 64 µg/mL
N#Cc1c(O)c2c(-c3ccc(-c4ccccc4O)cc3)csc2[nH]c1=O,,NCTC8325,,,> 30 µM
CC(C)Oc1c(NC(=O)c2ccc(NC(=O)[C@H](CC(N)=O)NC(=O)c3ccc(NC(=O)c4ccc(C#N)cc4)cc3)cc2)ccc(C(=O)Nc2cccc(C(=O)O)c2)c1O,,ATCC29213,,,2 µg/mL
C=CC(=O)Nc1cccc(Oc2nc(Nc3ccc(N4CCN(C)CC4)cc3OC)ncc2Cl)c1,,NCTC8325,,,> 30 µM
O=C1NC(=S)S/C1=C\c1c2ccccc2c(-c2ccc(N(c3ccccc3)c3ccccc3)cc2)c2ccccc12,broth dilution,ATCC43300,,,> 1000 µg/mL
O=C(Nc1ccc(N2CCOCC2)cc1)Nc1ccc(Cl)c(C(F)(F)F)c1,,NCTC8325,24 h,,> 100 µM
Cn1c(SCc2ccc(Cl)cc2)nnc1-c1cncc(C#Cc2ccccc2)c1,,MRSA,,drug-resistant strain,≥ 20 µg/mL
